Laboratory results taken from ChEMBL document CHEMBL1122384, “Synthesis and evaluation of 24-(isopropyl[75Se]seleno)chol-5-en-3 beta-ol” (J Med Chem, 1983).

Columns and labels:
Homo sapiens [1] = species on record: Homo sapiens; experiment: Adsorbed radiation dose value was calculated to human total body; type: functional
Outline: (§1)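 Human absorbed radiation dose estimated by the standard MIRD method from rat tissue distribution (% dose/g, 1 h–21 days) and excretion data. Excretion came from three individually caged female rats, with urine and feces collected daily over 21 days.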

Homo sapiens [2] = species on record: Homo sapiens; experiment: Adsorbed radiation dose value was calculated to human adrenal; type: functional; outline: as §1
Homo sapiens [3] = species on record: Homo sapiens; experiment: Adsorbed radiation dose value was calculated to human small intestine; type: functional; outline: as §1
Homo sapiens [4] = species on record: Homo sapiens; experiment: Adsorbed radiation dose value was calculated to human liver; type: functional; outline: as §1
Homo sapiens [5] = species on record: Homo sapiens; experiment: Adsorbed radiation dose value was calculated to human kidney; type: functional; outline: as §1
Homo sapiens [6] = species on record: Homo sapiens; experiment: Adsorbed radiation dose value was calculated to human lungs; type: functional; outline: as §1
Homo sapiens [7] = species on record: Homo sapiens; experiment: Adsorbed radiation dose value was calculated to human ovaries; type: functional, Female gonad; outline: as §1
Homo sapiens [8] = species on record: Homo sapiens; experiment: Adsorbed radiation dose value was calculated to human pancreas; type: functional; outline: as §1
Homo sapiens [9] = species on record: Homo sapiens; experiment: Adsorbed radiation dose value was calculated to human spleen; type: functional; outline: as §1

CC(C)[73Se]CCC[C@H](C)[C@H]1CC[C@H]2[C@@H]3CC=C4C[C@@H](O)CC[C@]4(C)[C@H]3CC[C@]12C
Dose (Homo sapiens [1]): 0.24 rd mCi-1
Dose (Homo sapiens [2]): 1.6 rd mCi-1
Dose (Homo sapiens [3]): 0.64 rd mCi-1
Dose (Homo sapiens [4]): 1.7 rd mCi-1
Dose (Homo sapiens [5]): 0.67 rd mCi-1
Dose (Homo sapiens [6]): 1.7 rd mCi-1
Dose (Homo sapiens [7]): 1.2 rd mCi-1
Dose (Homo sapiens [8]): 0.5 rd mCi-1
Dose (Homo sapiens [9]): 1.9 rd mCi-1
